Reference: ChEMBL document CHEMBL1671789, “Evaluation of quinazoline analogues as glucocerebrosidase inhibitors with chaperone activity” (J Med Chem, 2011)
Active and inactive are the calls of the source.

Assays:
[1] = Inhibition of alpha-glucosidase
[2] = system: T1, Lysosomal acid glucosylceramidase (Homo sapiens), P04062 [N409S]; experiment: Activity at recombinant Gcase N370S mutant in human spleen homogenates assessed as hydrolysis of 4-MU-beta-D-glucose at 50 uM; type: tissue-based
T1 sequence (whole entry): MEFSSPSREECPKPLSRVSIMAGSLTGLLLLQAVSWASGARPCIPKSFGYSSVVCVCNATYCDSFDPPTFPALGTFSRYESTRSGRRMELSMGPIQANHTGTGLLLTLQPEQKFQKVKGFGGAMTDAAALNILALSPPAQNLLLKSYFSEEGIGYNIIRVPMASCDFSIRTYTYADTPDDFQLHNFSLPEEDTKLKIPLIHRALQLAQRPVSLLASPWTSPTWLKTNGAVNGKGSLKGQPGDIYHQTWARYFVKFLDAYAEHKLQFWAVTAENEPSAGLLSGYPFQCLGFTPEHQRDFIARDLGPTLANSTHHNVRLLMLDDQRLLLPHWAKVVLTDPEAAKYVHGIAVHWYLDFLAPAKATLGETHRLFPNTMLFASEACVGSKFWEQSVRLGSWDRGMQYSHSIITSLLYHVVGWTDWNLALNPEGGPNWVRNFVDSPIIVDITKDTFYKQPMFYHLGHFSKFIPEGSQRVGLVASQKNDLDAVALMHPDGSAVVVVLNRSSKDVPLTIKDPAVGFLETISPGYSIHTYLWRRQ
Procedure, shortened: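 Enzyme source: human spleen homogenate, 27 μg/well, in 50 mM citric acid/K2PO4 buffer pH 5 with 0.01% Tween20. Compound pin-transferred and preincubated 5 min at room temperature. Substrate 4MU-β-glc at 1 mM final, 45 min at 37 °C. Stopped with 1 M NaOH/1 M glycine pH 10. Fluorescence read at 365 nm excitation, 440 nm emission.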

[3] = Inhibition of alpha-galactosidase

Compound	Activity [1]	Activity [2]	Activity [3]
O=S(=O)(c1ccccc1)N1CCN(c2nccc(-c3cccs3)n2)CC1	inactive	inactive	inactive
Cc1ccc(-c2nc(N3CCN(S(=O)(=O)c4ccc(F)cc4)CC3)c3ccc(Cl)cc3n2)cc1	inactive	inactive	inactive
O=S(=O)(c1ccc(F)cc1)N1CCN(c2nc(-c3ccc(F)cc3)nc3cc(Cl)ccc23)CC1	inactive	inactive	inactive
O=S(=O)(c1ccc(F)cc1)N1CCN(c2nc(-c3ccccc3)nc3cc(Cl)ccc23)CC1	inactive	inactive	inactive
O=S(=O)(c1ccc(C(F)(F)F)cc1)N1CCN(c2nc(-c3cccs3)nc3cc(Cl)ccc23)CC1	inactive	inactive	inactive
Cc1ccc(S(=O)(=O)N2CCN(c3nc(C#N)nc4ccccc34)CC2)cc1	inactive	inactive	inactive
O=S(=O)(c1ccccc1)N1CCN(c2nc(-c3ccc(F)cc3)nc3cc(Cl)ccc23)CC1	inactive	inactive	inactive
Cc1ccc(S(=O)(=O)N2CCN(c3nc(-c4cccs4)nc(C)c3C)CC2)cc1	inactive	–	inactive
O=[N+]([O-])c1ccccc1S(=O)(=O)N1CCN(c2nc(-c3cccs3)nc3ccccc23)CC1	inactive	–	inactive
N#Cc1ccccc1S(=O)(=O)N1CCN(c2nc(-c3cccs3)nc3ccccc23)CC1	inactive	–	inactive
O=S(=O)(c1ccccc1C(F)(F)F)N1CCN(c2nc(-c3cccs3)nc3ccccc23)CC1	inactive	–	inactive
Cc1ccc(S(=O)(=O)C2CCN(c3nc(-c4cccs4)nc4ccccc34)CC2)cc1	inactive	–	inactive
O=C(c1ccccc1)N1CCN(c2nc(-c3cccs3)nc3ccccc23)CC1	inactive	–	inactive
O=S(=O)(c1cccc2ccccc12)N1CCN(c2nc(-c3cccs3)nc3ccccc23)CC1	inactive	–	inactive
Oc1ccc(N2CCN(c3nc(-c4cccs4)nc4ccccc34)CC2)cc1	inactive	–	inactive
O=S(=O)(c1nccs1)N1CCN(c2nc(-c3cccs3)nc3ccccc23)CC1	inactive	–	inactive
O=S(=O)(c1ccccc1C(F)(F)F)N1CCN(c2nc(-c3ccccc3)nc3ccccc23)CC1	inactive	–	inactive
O=[N+]([O-])c1ccccc1S(=O)(=O)N1CCN(c2nc(-c3ccccc3)nc3ccccc23)CC1	inactive	–	inactive
CC(=O)N1CCN(c2nc(-c3cccs3)nc3ccccc23)CC1	inactive	–	inactive
Fc1ccccc1N1CCN(c2nc(-c3cccs3)nc3ccccc23)CC1	inactive	–	inactive
CC(C)(C)C(=O)OCCNc1nc(-c2cccs2)nc2ccccc12	inactive	–	inactive

Compound	Activity [1]	Activity [2]	Activity [3]
Cc1ccc(S(=O)(=O)N2CCN(c3nc(-c4ccnnc4)nc4ccccc34)CC2)cc1	inactive	–	inactive
Cc1ccc(S(=O)(=O)N2CCN(c3nc(-c4cccs4)nc4ncccc34)CC2)cc1	inactive	–	inactive
CN(CCN(C)c1nc(-c2cccs2)nc2ccccc12)C(=O)OC(C)(C)C	inactive	–	inactive
O=S(=O)(c1ccc2c(c1)CCC2)N1CCN(c2nc(-c3ccccc3)nc3ccccc23)CC1	inactive	–	inactive
Cc1ccc(S(=O)(=O)N2CCN(c3ccnc(-c4cccs4)n3)CC2)cc1	inactive	–	inactive
CS(=O)(=O)N1CCN(c2nc(-c3cccs3)nc3ccccc23)CC1	inactive	–	inactive
Cc1ccc(S(=O)(=O)N2CCN(c3nc(-c4cnccn4)nc4ccccc34)CC2)cc1	inactive	–	inactive
O=S(=O)(c1ccc2c(c1)CCCC2)N1CCN(c2nc(-c3ccccc3)nc3ccccc23)CC1	inactive	–	inactive
O=S(=O)(N1CCN(c2nc(-c3cccs3)nc3ccccc23)CC1)C(F)(F)F	inactive	–	inactive
Cc1ccc(S(=O)(=O)N2CCN(c3nc(-n4cnc5ccccc54)nc4ccccc34)CC2)cc1	inactive	–	inactive
Cc1ccc(S(=O)(=O)N2CCN(c3ncnc4ccccc34)CC2)cc1	inactive	–	inactive
CCOc1ccc(S(=O)(=O)N2CCN(c3nc(-c4ccccc4)nc4ccccc34)CC2)cc1	inactive	–	inactive
O=S(=O)(c1ccc(C(F)(F)F)cc1)N1CCN(c2nc(-c3ccccc3)nc3ccccc23)CC1	inactive	–	inactive
O=[N+]([O-])c1cccc(S(=O)(=O)N2CCN(c3nc(-c4ccccc4)nc4ccccc34)CC2)c1	inactive	–	inactive
CC1(C)CCc2cc(S(=O)(=O)N3CCN(c4nc(-c5cccs5)nc5ccccc45)CC3)ccc2O1	inactive	–	inactive
O=S(=O)(c1ccc(F)cc1)N1CCN(c2nc(C3CC3)nc3ccccc23)CC1	inactive	–	inactive
O=[N+]([O-])c1ccc(S(=O)(=O)N2CCN(c3nc(-c4ccccc4)nc4ccccc34)CC2)cc1	inactive	–	inactive
Cc1ccc(S(=O)(=O)N(C)CCN(C)c2nc(-c3cccs3)nc3ccccc23)cc1	inactive	–	inactive
O=S(=O)(c1ccc2c(c1)OCCO2)N1CCN(c2nc(-c3cccnc3)nc3ccccc23)CC1	inactive	–	inactive
Cc1ccc(S(=O)(=O)N2CCN(c3nc(-c4cccs4)nc4cccnc34)CC2)cc1	inactive	–	inactive

Next, values leading:

Activity [1]	Activity [2]	Activity [3]	Compound
inactive	–	inactive	O=S(=O)(c1ccccc1F)N1CCN(c2nc(-c3cccs3)nc3ccccc23)CC1
inactive	–	inactive	COc1ccc(-c2nc(N3CCN(S(=O)(=O)c4ccc(C)cc4)CC3)c3ccccc3n2)cc1
inactive	–	inactive	COc1ccc(S(=O)(=O)N2CCN(c3nc(-c4cccs4)nc4ccccc34)CC2)cc1
inactive	–	inactive	Cc1cc(C)cc(S(=O)(=O)N2CCN(c3nc(-c4cccs4)nc4ccccc34)CC2)c1
inactive	–	inactive	O=S(=O)(c1ccc2c(Cl)cccc2c1)N1CCN(c2nc(-c3cccs3)nc3ccccc23)CC1
inactive	–	inactive	O=S(=O)(c1ccsc1)N1CCN(c2nc(-c3cccs3)nc3ccccc23)CC1
inactive	–	inactive	N#Cc1cccc(S(=O)(=O)N2CCN(c3nc(-c4cccs4)nc4ccccc34)CC2)c1
inactive	–	inactive	O=S(=O)(c1cccc(C(F)(F)F)c1)N1CCN(c2nc(-c3cccs3)nc3ccccc23)CC1
inactive	–	inactive	O=S(=O)(c1ccccc1Cl)N1CCN(c2nc(-c3cccs3)nc3ccccc23)CC1
inactive	–	inactive	Cc1ccc(S(=O)(=O)N2CCCN(c3nc(-c4cccs4)nc4ccccc34)CC2)cc1
inactive	–	inactive	N#Cc1ccc(S(=O)(=O)N2CCN(c3nc(-c4cccs4)nc4ccccc34)CC2)cc1
inactive	–	inactive	CC(C)(C)c1cccc(S(=O)(=O)N2CCN(c3nc(-c4cccs4)nc4ccccc34)CC2)c1
inactive	–	inactive	CCOC(=O)c1ccc(S(=O)(=O)N2CCN(c3nc(-c4cccs4)nc4ccccc34)CC2)cc1
inactive	–	inactive	CC(=O)c1ccccc1S(=O)(=O)N1CCN(c2nc(-c3cccs3)nc3ccccc23)CC1
inactive	–	inactive	O=S(=O)(c1ccc(C(F)(F)F)cc1)N1CCN(c2nc(-c3cccs3)nc3ccccc23)CC1
inactive	–	inactive	O=S(=O)(c1ccc2ncsc2c1)N1CCN(c2nc(-c3cccs3)nc3ccccc23)CC1
inactive	–	inactive	O=S(=O)(c1cccc(Cl)c1)N1CCN(c2nc(-c3cccs3)nc3ccccc23)CC1
inactive	–	inactive	COc1ccc(S(=O)(=O)N2CCN(c3nc(-c4cccs4)nc4ccccc34)CC2)cc1OC
